Myeloid diff MLP: promotes myeloid progenitor differentiation; AID 624256; calls only at 10 µM; 360,000 compounds, 1% hits; ER-HoxA9 myeloid progenitors, lysozyme-GFP differentiation, flow cytometry;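 active means normalized GFP-positive differentiation at or above the plate's own cutoff, the solvent-only control mean plus 3 SD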;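 further: cells exposed to compound for four days before flow analysis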
CendR NRP1 mod: alters CendR peptide binding to human NRP-1. O14786. FAM-RPARPAR peptide binding to NRP-1, fluorescence polarization. inhibition, % at 25 µM. 360,000 compounds, 0.85% hits;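 active means inhibition or corrected inhibition above about 18%, plus a signal ratio from 0.5 to 1.5, limit read from the data, passing the limit was not always enough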
Target sequence (O14786 whole entry, looked up): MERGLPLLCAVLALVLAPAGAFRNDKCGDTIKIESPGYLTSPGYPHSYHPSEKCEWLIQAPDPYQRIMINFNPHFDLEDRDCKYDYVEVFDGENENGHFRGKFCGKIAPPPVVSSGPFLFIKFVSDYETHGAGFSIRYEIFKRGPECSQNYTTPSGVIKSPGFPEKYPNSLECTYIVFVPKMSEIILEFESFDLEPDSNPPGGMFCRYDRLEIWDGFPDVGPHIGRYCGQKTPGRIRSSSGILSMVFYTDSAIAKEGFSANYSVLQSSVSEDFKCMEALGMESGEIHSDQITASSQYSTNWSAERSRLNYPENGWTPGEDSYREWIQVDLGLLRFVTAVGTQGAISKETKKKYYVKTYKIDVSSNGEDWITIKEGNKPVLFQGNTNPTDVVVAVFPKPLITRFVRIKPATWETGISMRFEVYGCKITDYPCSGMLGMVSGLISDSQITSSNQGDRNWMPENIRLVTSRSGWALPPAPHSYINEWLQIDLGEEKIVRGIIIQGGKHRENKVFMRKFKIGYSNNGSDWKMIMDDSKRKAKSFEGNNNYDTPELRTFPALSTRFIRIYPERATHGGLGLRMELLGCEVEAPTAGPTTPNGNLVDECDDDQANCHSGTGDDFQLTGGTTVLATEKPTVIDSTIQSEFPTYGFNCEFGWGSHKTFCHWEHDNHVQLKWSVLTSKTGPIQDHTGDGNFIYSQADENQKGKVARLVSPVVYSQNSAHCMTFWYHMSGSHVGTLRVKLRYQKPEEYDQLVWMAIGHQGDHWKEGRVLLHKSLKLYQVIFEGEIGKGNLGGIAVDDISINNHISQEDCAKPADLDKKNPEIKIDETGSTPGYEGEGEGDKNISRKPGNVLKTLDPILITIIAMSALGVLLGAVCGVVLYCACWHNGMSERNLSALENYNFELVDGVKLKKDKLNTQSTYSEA
ABCB6 inh 2: blocks the human ABCB6 transporter; fluorescence ratio to DMSO, % at 10 µM; K562-ABCB6 porphyrin accumulation, flow cytometry, 1 h; stronger effect = lower value; AID 602162; 360,000 compounds, 0.19% hits;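 active means fluorescence ratio to DMSO below 75%, the collection mean minus 3 SD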;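 further: signal is porphyrin accumulated inside mitochondria; 100% equals median channel fluorescence of DMSO control wells; lower ratio means ABCB6 inhibition with less porphyrin fluorescence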
Arr AP2 block: human beta-arrestin and AP2 interaction inhibition; FITC-arrestin peptide / GST-AP2 beads, flow cytometry; AP2 beta2 appendage carries R879A mutation; inhibition, % at 10 µM; 340,000 compounds, 0.31% hits; AID 504490;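 active means inhibition above a set limit, near 3 SD of compounds lacking own fluorescence, cut at about 54% in these data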;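 further: plate controls were DMSO wells for no effect and 5 µM unlabelled arrestin peptide for full effect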
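System: GST-AP2 R879A glutathione beads. Medium: PBS with 0.05% Tween 20 and 0.1% BSA. Also added: FITC-arrestin peptide, 50 nM. Incubation: 12 min plus 1 h, RT. Measured by: high-throughput flow cytometry of beads, ex 488, em 535 nm. Evaluation: percent drop in bead-associated FITC signal.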
Exocytosis inh: blocks lytic granule exocytosis | 360,000 compounds, 0.66% hits | AID 651702 | inhibition, % at 10 µM | TALL-104 LAMP-1 surface exposure, flow cytometry; cells stimulated with thapsigargin and PMA;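 active means inhibition above about 55%, limit read from the data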
ATG4B inhibitor: ATG4B (human) cysteine protease inhibition. 340,000 compounds, 0.51% hits. Q9Y4P1. AID 504462. ATG4B cleavage of LC3-PLA2, NBD-HPC fluorescence, 1 h. inhibition, % at 8.33 µM; in the data active means inhibition above about 40%
Active calls of the source: *; i = inactive; ? = inconclusive; · = no result given; + = active, no number. Hits are enriched below; roughly 3.3% of the tested compounds scored in any of these assays.

SMILES	Myeloid diff MLP	CendR NRP1 mod	ABCB6 inh 2	Arr AP2 block	Exocytosis inh	ATG4B inhibitor
CC(=O)Nc1ccc(NC(C)=C(C#N)C#N)cc1	i	-4	100	11	-3	0
CN(c1ccccc1)S(=O)(=O)c1cccc(NC(=O)CSc2nncn2C)c1	i	24*	103	-1	-3	-1
O=C(O)c1ccc(CSc2nnc(COc3ccccc3)o2)cc1	i	22*	94	-19	42	9
COc1cc(C(C(=O)NC2CCCCC2)N(CCN2CCOCC2)C(=O)C2COc3ccccc3O2)cc(OC)c1OC (centres undefined)	i	3	102	-12	-6	3
CN1C(=O)/C(=N\OC(=O)c2cccc3ccccc23)c2ccccc21	i	-1	92	7	80*	2
CCOc1ccccc1N(CC)C(=O)c1ccc2c(=O)n3c(nc2c1)CCCCC3	?	14	99	0	-2	15
Cc1cccc(S(=O)(=O)c2c(N)n(Cc3ccco3)c3nc4ccccc4nc23)c1	+	-110	100	-12	32	-12
COC/C=C/C1=CC2=CC(=O)C(C)(OC(=O)c3cnc4ccccc4n3)C(=O)C2=CN1CCOC (centres undefined)	i	32*	104	21	4	-1
COc1cccc(C(=O)NCCNC(=O)c2ccccn2)c1	i	17	98	-7	-4	-1
COc1cccc(C(=O)Nc2cccc(OC(C)=O)c2)c1	i	-4	90	11	1	0
COc1ccc([C@H]2/C=C\CN(S(C)(=O)=O)[C@@H](C)C(=O)N2Cc2ccc(F)cc2)cc1	i	22*	96	2	0	-11
CCOc1ccc(-c2nc3n(c(=O)c2C#N)CCCS3)cc1	+	2	94	-3	-5	-10
O=C(C[C@H]1C/C=C\C[C@H](NC(=O)OCC2c3ccccc3-c3ccccc32)C(=O)OC[C@H]2CCCN2C1=O)NCCO	i	-1	99	·	59*	-4
O=S(=O)(c1ccc(F)cc1)c1nc(-c2ccccc2)oc1N1CCOCC1	i	-5	101	-18	-5	2
COc1ccc(Cl)cc1N(CC(=O)NCCSCc1ccccc1)S(C)(=O)=O	i	8	93	34	1	-2
CC(C)(C)OC(=O)N1O[C@H]2CC1[C@@H]1[C@@H]2N=NN1CCc1ccncc1	i	23*	99	-9	0	-8
N/C(=N\OC(=O)c1ccc(Cl)cc1Cl)c1ccc(Cl)cc1	i	30*	100	-3	11	-2
CCOC(=O)c1cnc2c(c(C)nn2C)c1Oc1cc(Cl)cc(Cl)c1	i	-6	100	-17	-3	-3
Cc1cccnc1NC(=O)CCc1nnc2ccc(NCc3ccco3)nn12	?	3	102	2	0	5
O=C(Nc1ccccc1)c1ccc(Br)c(S(=O)(=O)Nc2ccccn2)c1	i	16	105	-9	1	-7
CCc1cccc(C)c1NC(=S)NCc1cccn1C	i	-2	100	·	-2	2
CCC(=O)Nc1c(C#N)c2nc3ccccc3nc2n1-c1ccc(C)cc1	i	-16	101	2	3	-1
O=c1cc(N2CCN(c3ccccc3)CC2)[nH]c(=O)n1Cc1ccc(F)cc1	+	11	106	0	-2	-24
CSc1nc(C)c(C(=O)C[n+]2ccc(C)cc2)cc1C#N	i	-3	103	-6	76*	6
CCOC(=O)N1CCN(C(=O)C[C@@H]2C[C@@]3(C(=O)OC)CC(C)(C)CC=C3N(Cc3ccccc3)C2=O)CC1	i	14	·	·	0	·
SMILES	Myeloid diff MLP	CendR NRP1 mod	ABCB6 inh 2	Arr AP2 block	Exocytosis inh	ATG4B inhibitor
Cc1cccc(N(C(=O)CCC(=O)Nc2cc(C)on2)C(C(=O)NC2CCCC2)c2ccccc2)c1 (centres undefined)	i	11	96	1	17	-5
O=C1/C(=C/c2ccc(N3CCOCC3)o2)SC(=Nc2ccccc2)N1CCc1c[nH]c2ccccc12	+	126	i	-16	75*	-3
O=C(NCCc1ccc([N+](=O)[O-])cc1)c1ccccc1	i	-4	99	-12	10	-7
Cc1ccc(-c2nc(SCC(=O)NCC3CCCO3)c(-c3ccccc3)[nH]2)cc1 (centres undefined)	+	-17	102	5	-3	4
Nc1nnc(COc2ccc(Br)cc2Br)s1	i	-46	112	-4	3	3
CCn1nc(C)cc1C(=O)Sc1cccc(Cl)c1	i	-18	90	-16	68*	-2
CN1C(=O)C(CC(=O)NCCc2ccccc2)N(NC(=O)c2ccc(Cl)cc2)C1=S (centres undefined)	i	-17	94	-23	14	-2
CN(C)c1nc(=NCc2ccco2)ss1	i	5	101	17	76*	-6
CNC(=S)NNC(=O)c1sc2cc(C(F)(F)F)cnc2c1-c1ccccn1	i	23*	100	-5	-1	-7
Cc1cc(C)cc(OCC(=O)N2CCN(c3ncccn3)CC2)c1	i	14	96	-7	-32	-13
CC1(C)CC(=O)C2=C(C1)N(CC1CCCO1)C(=O)C2(O)C(F)(F)F (centres undefined)	i	-9	104	2	80*	-6
O=C(Nc1nc(-c2ccccc2)cs1)c1ccc(N2CCOCC2)c([N+](=O)[O-])c1	i	-13	85	-9	84*	-16
COc1ccc(C(C)(C)NC(=O)C2CCC(=O)N(CCCN3CCCC3=O)C2)cc1 (centres undefined)	i	5	96	9	-1	-5
c1ccc(Cn2cc(CSc3ccccc3)nn2)cc1	i	28*	93	4	-15	-9
Cc1cc(C)nc(-n2nc(C)cc2NC(=O)CN2CCC(C)CC2)n1	+	9	i	14	-3	0
CCOC(=O)C1CCN(Cc2ccc3ccccc3c2)CC1	i	31*	100	6	-6	-1
COc1ccc(-c2nnn(CC(=O)N(Cc3cccs3)C(C)C(=O)NC3CCCC3)n2)cc1OC (centres undefined)	+	0	97	-9	-1	-13
Cc1ccccc1OCC(=O)Nc1ccccc1N1CCCCC1	i	2	88	-1	5	26
Cc1ccc(C(C)C)c(OCCCNCc2cccnc2)c1	i	-18	100	-9	1	-2
Cc1ccc(-n2c(=O)c3sccc3n(CC(=O)NCc3ccco3)c2=O)cc1	i	-7	95	24	0	1

Source: PubChem (several laboratories)
